B1: tRNA (parent)
chain: GUUCCGUUGGCGUAAUGGUAACGCGUCUCCCUCCUAAGGAGAAGACUGCGGGUUCGAGUCCCGUACGGAACG

Fewer inactive variants are shown than the library holds. Where only a bound is given, the exact number is not on record here.

This series covers variants of B1. Nature of the series: yeast fitness relative to wild type (ratio to wild type); higher = fitter; tRNA-Arg(CCU), competitive growth, 37 C, YPD. A digest of the protocol:
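Variants of the tRNA-Arg(CCU) gene, chemically synthesised with a 3% per-site mutation rate at 69 sites, were placed at the native genomic locus in Saccharomyces cerevisiae. The pooled strains were competed in YPD at 37°C for 24 hours in six parallel replicates. Gene amplicons from the start population and from each end population were read by 100-nucleotide paired-end sequencing. Darwinian fitness relative to wild type came from changes in genotype frequencies; genotypes needed ≥ 100 starting reads, and estimates < 0.5 were set to 0.5.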
For GUUCCGUUGGCGUAAUGGUAACGCGUCUCCCUCCUAAGGAGAAGACUGCGGGUUCGAGUCCCCUACCGAACG [G63C G67C], the yeast fitness is 0.605.
The figure for GUUCCGUUGGCGUAAUGGUAACGCGUCUCCCUCCUAAGGAGAAGACUGCGGGUUCGAGUCCAGUACAGAACG [C62A G67A] is 0.817.
The figure for GUUCCGUUGGCGUAAUGGUAACGCGUCUCCCUCCUAAGGAGAAGACUGCGGGUUCGAGUCCAGUACCGAACG [C62A G67C] is 0.81.
The figure for GUUCCGUUGGCGUAAUGGUAACGCGUCUCCCUCCUAAGGAGAAGACUGCGGGUUCGAGUCCGGUAUGGAACG [C62G C66U] is 0.652; for GUUCCGUUGGCGUAAUGGUAACGCGUCUCCCUCCUAAGGAGAAGACUGCGGGUUCGAGUCCAGUAAGGAACG [C62A C66A] it is 0.51; for GUUCCGUUGGCGUAAUGGUAACGCGUCUCCCUCCUAAGGAGAAGACUGCGGGUUCGAGUCGCGUACGAAACG [C61G G68A] it is 0.677.
Regarding GUUCCGUUGGCGUAAUGGUAACGCGUCUCCCUCCUAAGGAGAAGACUGCGGGUUCGAGUCGCGUACGUAACG [C61G G68U], the yeast fitness worked out at 0.558.
GUUCCGUUGGCGUAAUGGUAACGCGUCUCCCUCCUAAGGAGAAGACUGCGGGUUCGAGUCCCAUACGGAGCG [G63A A70G]: the yeast fitness came to 0.804.
Regarding GUUCCGUUGGCGUAAUGGUAACGCGUCUCCCUCCUAAGGAGAAGACUGCGGGUUCGAGUCCUGUACGGAACG [C62U], the yeast fitness worked out at 0.994.
In the case of GUUCCGUUGGCGUAAUGGUAACGCGUCUCCCUCCUAAGGAGAAGACUGCGGGUUCGAGUCCAGUACGGAACG [C62A], the yeast fitness was found to be 0.72.
The figure for GUUCCGUUGGCGUAAUGGUAACGCGUCUCCCUCCUAAGGAGAAGACUGCGGGUUCGAGUCCGGUACGGAACG [C62G] is 0.924; for GUUCCGUUGGCGUAAUGGUAACGCGUCUCCCUCCUAAGGAGAAGACUGCGGGUUCGAGUCCCAUACUGAACG [G63A G67U] it is 0.686.
In the case of GUUCCGUUGGCGUAAUGGUAACGCGUCUCCCUCCUAAGGAGAAGACUGCGGGUUCGAGUCCUGUACGCAACG [C62U G68C], the yeast fitness is 0.812.
The figure for GUUCCGUUGGCGUAAUGGUAACGCGUCUCCCUCCUAAGGAGAAGACUGCGGGUUCGAGUCUCGUACGGGACG [C61U A69G] is 0.878; for GUUCCGUUGGCGUAAUGGUAACGCGUCUCCCUCCUAAGGAGAAGACUGCGGGUUCGAGUCCCCUGCGGAACG [G63C A65G] it is 0.594; for GUUCCGUUGGCGUAAUGGUAACGCGUCUCCCUCCUAAGGAGAAGACUGCGGGUUCGAGUCCCCUCCGGAACG [G63C A65C] it is 0.638.
GUUCCGUUGGCGUAAUGGUAACGCGUCUCCCUCCUAAGGAGAAGACUGCGGGUUCGAGUCUCGUCCGGAACG [C61U A65C]: the yeast fitness was 0.864.
The figure for GUUCCGUUGGCGUAAUGGUAACGCGUCUCCCUCCUAAGGAGAAGACUGCGGGUUCGAGUCCUAUACGGACCG [C62U G63A A70C] is 0.583; for GUUCCGUUGGCGUAAUGGUAACGCGUCUCCCUCCUAAGGAGAAGACUGCGGGUUCGAGUCCAGUACGGAUCG [C62A A70U] it is 0.858.
The figure for GUUCCGUUGGCGUAAUGGUAACGCGUCUCCCUCCUAAGGAGAAGACUGCGGGUUCGAGUCUCGUAAGGAACG [C61U C66A] is 0.644.
The figure for GUUCCGUUGGCGUAAUGGUAACGCGUCUCCCUCCUAAGGAGAAGACUGCGGGUUCGAGUCCCAUGCGGUACG [G63A A65G A69U] is 0.609; for GUUCCGUUGGCGUAAUGGUAACGCGUCUCCCUCCUAAGGAGAAGACUGCGGGUUCGAGUCGCGUACCAAACG [C61G G67C G68A] it is 0.611.
As for GUUCCGUUGGCGUAAUGGUAACGCGUCUCCCUCCUAAGGAGAAGACUGCGGGUUCGAGUCCAAUACGGACCG [C62A G63A A70C], the yeast fitness is 0.54.
The figure for GUUCCGUUGGCGUAAUGGUAACGCGUCUCCCUCCUAAGGAGAAGACUGCGGGUUCGAGUCCUGUACGGCACG [C62U A69C] is 1.02; for GUUCCGUUGGCGUAAUGGUAACGCGUCUCCCUCCUAAGGAGAAGACUGCGGGUUCGAGUCCUGUACGGGACG [C62U A69G] it is 0.918.
For GUUCCGUUGGCGUAAUGGUAACGCGUCUCCCUCCUAAGGAGAAGACUGCGGGUUCGAGUCCCAUAUGGAACG [G63A C66U], the yeast fitness was found to be 0.826.
The figure for GUUCCGUUGGCGUAAUGGUAACGCGUCUCCCUCCUAAGGAGAAGACUGCGGGUUCGAGUCGCGCACGGAACG [C61G U64C] is 0.579; for GUUCCGUUGGCGUAAUGGUAACGCGUCUCCCUCCUAAGGAGAAGACUGCGGGUUCGAGUCGCGGACGGAACG [C61G U64G] it is 0.651.
The figure for GUUCCGUUGGCGUAAUGGUAACGCGUCUCCCUCCUAAGGAGAAGACUGCGGGUUCGAGUCGCGUACCGAACG [C61G G67C] is 0.61; for GUUCCGUUGGCGUAAUGGUAACGCGUCUCCCUCCUAAGGAGAAGACUGCGGGUUCGAGUCGCGUACAGAACG [C61G G67A] it is 0.592; for GUUCCGUUGGCGUAAUGGUAACGCGUCUCCCUCCUAAGGAGAAGACUGCGGGUUCGAGUCCCCUAUGGAACG [G63C C66U] it is 0.666.
The figure for GUUCCGUUGGCGUAAUGGUAACGCGUCUCCCUCCUAAGGAGAAGACUGCGGGUUCGAGUCCCCUAGGGAACG [G63C C66G] is 0.709; for GUUCCGUUGGCGUAAUGGUAACGCGUCUCCCUCCUAAGGAGAAGACUGCGGGUUCGAGUCGCGUACGGGACG [C61G A69G] it is 0.567; for GUUCCGUUGGCGUAAUGGUAACGCGUCUCCCUCCUAAGGAGAAGACUGCGGGUUCGAGUCGCGUACGGCACG [C61G A69C] it is 0.748.
On to GUUCCGUUGGCGUAAUGGUAACGCGUCUCCCUCCUAAGGAGAAGACUGCGGGUUCGAGUCCCAUACGCAACG [G63A G68C], for which the yeast fitness was 0.883.
GUUCCGUUGGCGUAAUGGUAACGCGUCUCCCUCCUAAGGAGAAGACUGCGGGUUCGAGUCCCAUACGAAACG [G63A G68A]: the yeast fitness was 0.843.
The figure for GUUCCGUUGGCGUAAUGGUAACGCGUCUCCCUCCUAAGGAGAAGACUGCGGGUUCGAGUCUCGUCCAAAACG [C61U A65C G67A G68A] is not above 0.5; for GUUCCGUUGGCGUAAUGGUAACGCGUCUCCCUCCUAAGGAGAAGACUGCGGGUUCGAGUCCUGUACGGACCG [C62U A70C] it is 0.91.

These data come from the RNAGym collection of RNA variant scans (doi:10.1126/science.aae0568).
